Compound activity: PubChem, Broad Institute
Shown is part of a subset that was picked to be rich in hits.
YB-1 expression: inhibitors of YB-1 gene expression, primary screen, cell-based, fluorescence | U2OS, qRT-PCR YB-1 vs CDIP delta delta Cp, 16 h; stronger effect = higher value; zero = DMSO, each unit about twofold | delta delta Cp (YB-1 minus CDIP) (concentration not given with the values) | actives 0.37% (n = 30,000) | AID 434959, 2010;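 active means delta delta Cp rounded down to an integer at or above 3, about 3 SD of DMSO wells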;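 further: higher means less YB-1 transcript or more CDIP transcript relative to DMSO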
INS-1E rescue: protection of INS-1E cells from cytokine death, primary screen, ATP luminescence, single point; INS-1E cytokine-induced death, 48 h; normalised: neutral wells 0, positive control 100; protection from cytokine-induced ATP loss, % at 10 µM; actives 0.1% (n = 20,000);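 active means mean replicate protection from cytokine-induced ATP loss at least 50% and at least 75% of replicates each reaching 50%; inconclusive means meets only one of the two criteria, mean or replicate share; inactive means fails both the mean and replicate share criteria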
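Assay system – rat INS-1E insulinoma cell line · Quantity – 8000 cells per well · Buffer or medium – RPMI without phenol red, 5% FBS · Schedule – 48 h co-treatment, 10 min post-lysis read · Technique – luminescent ATP assay (CellTiter-Glo)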
T cruzi HTS: inhibitors of intracellular Trypanosoma cruzi, primary screen, cell-based, plate reader, single point, set 2; activity score (inhibition), % at 5.01 µM; intracellular Trypanosoma cruzi in host cells; actives 4.9% (n = 22,000); in the data active means activity score above about 55%; inconclusive means no clear call, values can overlap the other calls;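 further: parasites and compound incubated about four days before reading; 0% = median of neutral control wells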
* = called active by the depositor; ? = inconclusive; . = no result shown.

SMILES	YB-1 expression	INS-1E rescue	T cruzi HTS
C[C@@H]1CCCCO[C@@H](CN(C)C(=O)c2ccccc2)[C@@H](C)CN([C@H](C)CO)C(=O)c2cc(NC(=O)Nc3ccccc3)ccc2O1	-0.425	9.5	-9.4
C[C@H](CO)N1C[C@H](C)[C@H](CN(C)Cc2ccc(C(=O)O)cc2)Oc2c(NC(=O)c3cnccn3)cccc2C1=O	-0.443	3.1	-5.0
C[C@H]1CN([C@@H](C)CO)C(=O)c2cccc(NC(=O)c3ccncc3)c2O[C@H]1CN(C)CC1CC1	0.328	8.6	-17.1
C[C@@H]1CN([C@H](C)CO)C(=O)Cc2cc(NS(=O)(=O)c3ccccc3)ccc2O[C@H]1CN(C)S(=O)(=O)c1ccccc1	5.14*	1.0	11.3
COc1ccc(CN(C)C[C@H]2Oc3ccc(NC(=O)Nc4ccc(C(F)(F)F)cc4)cc3CC(=O)N([C@@H](C)CO)C[C@@H]2C)cc1	-0.511	-6.7	12.1
C[C@H](CO)N1C[C@H](C)[C@H](CN(C)Cc2ccc(C(F)(F)F)cc2)Oc2ccc(NC(=O)Nc3ccc(F)cc3)cc2CC1=O	-0.173	-18.2	77.6*
O=C(CCCCCC(=O)N/N=C/c1c[nH]c2ccccc12)NO	-0.748	90.7*	-1.0
C[C@H]1CN([C@@H](C)CO)C(=O)Cc2cc(NC(=O)Nc3cccc4ccccc34)ccc2O[C@@H]1CN(C)Cc1ccc(C(F)(F)F)cc1	0.157	-52.0	69.2*
O=C1O[C@H](c2ccccc2)[C@H](c2ccccc2)N2[C@H]1[C@@H](C(=O)O)[C@]1(C(=O)Nc3ccc(C#CC4(O)CCCCCC4)cc31)[C@H]2c1ccccc1OCCO	-0.0109	.	.
Cc1ccc(S(=O)(=O)N(C)C[C@H]2Oc3c(NC(=O)c4nc5ccccc5s4)cccc3C(=O)N([C@H](C)CO)C[C@H]2C)cc1	-0.454	4.2	16.0
O=C(/C=C/c1ccccc1)Oc1ccc2ccccc2c1	-0.0854	.	.
CSc1sc(C(=O)Sc2ccccc2)cc1S(=O)(=O)C(C)C	0.124	.	.
C[C@H](CO)N1C[C@H](C)[C@H](CN(C)Cc2ccncc2)Oc2ncc(-c3ccc(F)cc3)cc2C1=O	-0.182	.	7.0
O=C(NO)c1ccc(C(=O)N/N=C/c2ccc(-n3ccnc3)cc2)cc1	-0.102	0.4	0.2
C[C@@H]1CN([C@H](C)CO)C(=O)Cc2cc(NS(C)(=O)=O)ccc2O[C@@H]1CN(C)Cc1ccc(C(=O)Nc2ccccc2N)cc1	0.133	7.3	-12.6
COc1cccc([C@H]2C(C#N)=C(N)C(C#N)(C#N)C3=CCC(C)C[C@@H]32)c1 (stereo partly drawn)	-0.0838	.	.
CC(C)=CCCC(C)(O)C1Cc2cc(C(=O)O)cc(CC=C(C)C)c2O1 (stereo not drawn)	-0.433	.	.
C[C@H]1CN([C@@H](C)CO)C(=O)Cc2cc(NC(=O)Nc3cccc4ccccc34)ccc2O[C@@H]1CN(C)Cc1ccc(C(=O)O)cc1	0.362	-1.4	-13.1
C[C@H](CO)N1C[C@H](C)[C@H](CN(C)S(=O)(=O)c2ccc(F)cc2)Oc2c(NS(=O)(=O)c3ccc(F)cc3)cccc2C1=O	0.193	-5.0	61.3*
C[C@H](CO)N1C[C@H](C)[C@@H](CN(C)Cc2ccc(-c3ccccc3)cc2)Oc2ccc(NS(=O)(=O)c3ccc(Cl)cc3)cc2C1=O	0.0484	-16.0	21.7
Cc1cc(O)c2c(c1)C(=O)C13C(C2=O)C(=O)C2C(O)C1C1C(O)C3C(=O)C3C(=O)c4c(O)cc(C)cc4C(=O)C321 (stereo not drawn)	-0.27	.	.
C[C@H]1CN([C@@H](C)CO)C(=O)Cc2cc(NC(=O)C3CCCCC3)ccc2O[C@@H]1CN(C)Cc1ccc(Oc2ccccc2)cc1	0.16	-29.2	59.1*
CO[C@@]12[C@@H]3NC3CN1C1=C(C(=O)C(N)=C(C)C1=O)[C@@H]2COC(N)=O (stereo partly drawn)	1.33	.	.
C[C@H](CO)N1C[C@H](C)[C@H](CN(C)Cc2ccc(C(F)(F)F)cc2)Oc2ccc(NS(=O)(=O)c3ccccc3)cc2C1=O	0.0722	-19.0	66.2*
O=C(CCCCC(=O)N/N=C/c1ccccc1C(=O)O)NO	-0.0194	9.2	-19.2
C[C@H]1CN([C@@H](C)CO)C(=O)Cc2cc(NC(=O)Nc3ccccc3)ccc2O[C@@H]1CN(C)CC1CCCCC1	0.286	-17.2	27.2
C[C@@H]1CN([C@@H](C)CO)C(=O)c2cccc(NC(=O)CCCCCC(=O)Nc3ccccc3N)c2O[C@@H]1CN(C)S(=O)(=O)c1ccc(Cl)cc1	0.115	-17.6	56.5*
COc1ccc(CCn2cnc3oc(-c4ccccc4)c(-c4ccccc4)c3c2=N)cc1OC	0.449	.	.
COc1ccc(NC(=O)Nc2ccc3c(c2)CC(=O)N([C@@H](C)CO)C[C@H](C)[C@H](CN(C)Cc2ccc(C(=O)Nc4ccccc4N)cc2)O3)cc1	0.285	4.1	45.3
C[C@@H]1CN([C@@H](C)CO)C(=O)c2cccc(NC(=O)c3nc4ccccc4s3)c2O[C@@H]1CN(C)S(=O)(=O)c1ccccc1	0.363	-40.4	60.4*
